In general, MIC90 refers to an inhibitory concentration at the 90% level, which refers to growth in some studies and to a panel of isolates in others.

Consider ten compounds from ChEMBL document CHEMBL1154956, “Stereospecific synthesis of oximes and oxime ethers of 3-azabicycles: A SAR study towards antimicrobial agents” (2010).

The structures appear in SMILES notation. ≈ marks a conversion by molar mass, not a printed value.

What all share (type): functional
One experiment concerns Staphylococcus aureus. As to the kind of experiment: Antibacterial activity against Staphylococcus aureus by NCCLS broth microdilution method. (Broth dilution looks for growth in wells or tubes with falling amounts of substance.)
Another experiment deals with Klebsiella pneumoniae. Nature of the experiment: Antibacterial activity against Klebsiella pneumoniae by NCCLS broth microdilution method.
The subject of the next experiment is Pseudomonas aeruginosa. As to the kind of experiment: Antibacterial activity against Pseudomonas aeruginosa by NCCLS broth microdilution method.
The next experiment has as its system Aspergillus niger. Nature of the experiment: Antifungal activity against Aspergillus niger by NCCLS broth microdilution method. Summed up:
(§1)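 MIC90 was taken as the lowest concentration that inhibited 90% of pathogen growth after incubation, reported in μg/mL. Broth dilution followed the NCCLS reference standards: M27-A for yeasts and the proposed standard for conidium-forming filamentous fungi. Fluconazole was the reference drug.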

For the next experiment, the system named is Bacillus subtilis. As to the kind of experiment: Antibacterial activity against Bacillus subtilis by NCCLS broth microdilution method.
Another experiment relates to Candida parapsilosis. Nature of the experiment: Antifungal activity against Candida parapsilosis by NCCLS broth microdilution method. Summed up: as §1
The test system of another experiment is Candida albicans. As to the kind of experiment: Antifungal activity against Candida albicans by NCCLS broth microdilution method. The gist of the method:
as §1

For the next experiment, the system named is Cryptococcus neoformans. Nature of the experiment: Antifungal activity against Cryptococcus neoformans by NCCLS broth microdilution method. The gist of the method: as §1
The mark [1] stands for this setting: Staphylococcus aureus, read-out: MIC90.
Where [2] appears, read: Klebsiella pneumoniae, read-out: MIC90.
Setting [3] is: Pseudomonas aeruginosa, read-out: MIC90.
[4] abbreviates: Aspergillus niger, read-out: MIC90.
[5] abbreviates: Bacillus subtilis, read-out: MIC90.
[6] abbreviates: Lodderomyces parapsilosis, read-out: MIC90.
Setting [7] is: Candida albicans, read-out: MIC90.
Where [8] appears, read: Cryptococcus neoformans, read-out: MIC90.

`CC1CC2C(=NO)C(C1)C(c1ccccc1Cl)NC2c1ccccc1Cl` (stereo in doubt; 52b): the MIC90 is 16 µg/mL (≈ 41.1 µM) against Staphylococcus aureus; 32 µg/mL (≈ 82.2 µM) against Klebsiella pneumoniae; above 128 µg/mL with Pseudomonas aeruginosa; 32 µg/mL (≈ 82.2 µM) with Aspergillus niger; 64 µg/mL (≈ 164 µM) against Bacillus subtilis; 16 µg/mL (≈ 41.1 µM) against Candida parapsilosis. For the same compound, the MIC90 was 4 µg/mL (≈ 10.3 µM) against Candida albicans and 64 µg/mL (≈ 164 µM) with Cryptococcus neoformans.

On to `CO/N=C1\C2CCCC1(C)C(c1ccccc1Br)NC2c1ccccc1Br` (stereo not given), for which the MIC90 stood at 64 µg/mL (≈ 130 µM) in the experiment with Staphylococcus aureus (setting [1]); 64 µg/mL (≈ 130 µM) with Klebsiella pneumoniae (setting [2]); 128 µg/mL (≈ 260 µM) with Pseudomonas aeruginosa (setting [3]); 32 µg/mL (≈ 65 µM) in the experiment with Aspergillus niger (setting [4]); 64 µg/mL (≈ 130 µM) in the experiment on Bacillus subtilis (setting [5]); 32 µg/mL (≈ 65 µM) with Candida parapsilosis (setting [6]). Besides, the MIC90 with Candida albicans (setting [7]) was 64 µg/mL (≈ 130 µM); in the experiment on Cryptococcus neoformans (setting [8]) it was 128 µg/mL (≈ 260 µM).

Regarding `CO/N=C1\C2CCCC1(C)C(c1ccc(C)cc1)NC2c1ccc(C)cc1` (stereo not given), the MIC90 with Staphylococcus aureus (setting [1]) was 64 µg/mL (≈ 177 µM); in the experiment on Klebsiella pneumoniae (setting [2]), 64 µg/mL (≈ 177 µM); with Pseudomonas aeruginosa (setting [3]) it was 128 µg/mL (≈ 353 µM); with Aspergillus niger (setting [4]), 32 µg/mL (≈ 88.3 µM); in the experiment with Bacillus subtilis (setting [5]) it was 32 µg/mL (≈ 88.3 µM); with Candida parapsilosis (setting [6]), above 128 µg/mL. Further, the MIC90 in the experiment on Candida albicans (setting [7]) stood at 128 µg/mL (≈ 353 µM); in the experiment on Cryptococcus neoformans (setting [8]), 64 µg/mL (≈ 177 µM).

With `COc1ccccc1C1NC(c2ccccc2OC)C2(C)CCCC1/C2=N\O` (stereo not given), the MIC90 in the experiment with Staphylococcus aureus (setting [1]) is 64 µg/mL (≈ 168 µM); in the experiment with Klebsiella pneumoniae (setting [2]) it was 128 µg/mL (≈ 336 µM); in the experiment on Pseudomonas aeruginosa (setting [3]), 128 µg/mL (≈ 336 µM); with Aspergillus niger (setting [4]) it was 128 µg/mL (≈ 336 µM); in the experiment on Bacillus subtilis (setting [5]), 64 µg/mL (≈ 168 µM); in the experiment on Candida parapsilosis (setting [6]), 128 µg/mL (≈ 336 µM). The MIC90 with Candida albicans (setting [7]) is above 128 µg/mL; with Cryptococcus neoformans (setting [8]), 64 µg/mL (≈ 168 µM).

Regarding `CO/N=C1\C2CCCC1(C)C(c1ccccc1F)NC2c1ccccc1F` (stereo not given), the MIC90 stood at 4 µg/mL (≈ 10.8 µM) in the experiment with Staphylococcus aureus (setting [1]); 4 µg/mL (≈ 10.8 µM) in the experiment with Klebsiella pneumoniae (setting [2]); 8 µg/mL (≈ 21.6 µM) in the experiment on Pseudomonas aeruginosa (setting [3]); 16 µg/mL (≈ 43.2 µM) in the experiment on Aspergillus niger (setting [4]); 16 µg/mL (≈ 43.2 µM) in the experiment on Bacillus subtilis (setting [5]); 8 µg/mL (≈ 21.6 µM) with Candida parapsilosis (setting [6]). In addition, the MIC90 worked out at 4 µg/mL (≈ 10.8 µM) with Candida albicans (setting [7]) and 8 µg/mL (≈ 21.6 µM) in the experiment on Cryptococcus neoformans (setting [8]).

For `CON=C1C2CC(C)CC1C(c1cccc(Cl)c1)NC2c1cccc(Cl)c1` (stereo not given), the MIC90 in the experiment on Staphylococcus aureus (setting [1]) was 32 µg/mL (≈ 79.3 µM); in the experiment on Klebsiella pneumoniae (setting [2]), 32 µg/mL (≈ 79.3 µM); with Pseudomonas aeruginosa (setting [3]), 128 µg/mL (≈ 317 µM); in the experiment on Aspergillus niger (setting [4]), 32 µg/mL (≈ 79.3 µM); with Bacillus subtilis (setting [5]), 64 µg/mL (≈ 159 µM); with Candida parapsilosis (setting [6]), 8 µg/mL (≈ 19.8 µM). In addition, the MIC90 with Candida albicans (setting [7]) was found to be 16 µg/mL (≈ 39.7 µM); with Cryptococcus neoformans (setting [8]) it was 32 µg/mL (≈ 79.3 µM).

In the case of `CC12CCCC(/C1=N\O)C(c1ccccc1Cl)NC2c1ccccc1Cl` (stereo not given), the MIC90 was 8 µg/mL (≈ 20.5 µM) with Staphylococcus aureus (setting [1]); 16 µg/mL (≈ 41.1 µM) with Klebsiella pneumoniae (setting [2]); 32 µg/mL (≈ 82.2 µM) with Pseudomonas aeruginosa (setting [3]); 16 µg/mL (≈ 41.1 µM) with Aspergillus niger (setting [4]); 64 µg/mL (≈ 164 µM) in the experiment on Bacillus subtilis (setting [5]); 8 µg/mL (≈ 20.5 µM) in the experiment with Candida parapsilosis (setting [6]). Further, the MIC90 in the experiment with Candida albicans (setting [7]) was 64 µg/mL (≈ 164 µM); in the experiment on Cryptococcus neoformans (setting [8]), 8 µg/mL (≈ 20.5 µM).

In the case of `CC12CCCC(/C1=N\O)C(c1ccccc1)NC2c1ccccc1` (stereo not given), the MIC90 is 128 µg/mL (≈ 399 µM) in the experiment on Staphylococcus aureus (setting [1]); above 128 µg/mL in the experiment with Klebsiella pneumoniae (setting [2]); above 128 µg/mL in the experiment with Pseudomonas aeruginosa (setting [3]); above 128 µg/mL with Aspergillus niger (setting [4]); above 128 µg/mL in the experiment with Bacillus subtilis (setting [5]); above 128 µg/mL in the experiment on Candida parapsilosis (setting [6]). The MIC90 in the experiment on Candida albicans (setting [7]) and in the experiment on Cryptococcus neoformans (setting [8]) was above 128 µg/mL each time.

With `CON=C1C2CC(C)CC1C(c1cccc(F)c1)NC2c1cccc(F)c1` (stereo in doubt; 56a), the MIC90 with Staphylococcus aureus (setting [1]) is 16 µg/mL (≈ 43.2 µM); with Klebsiella pneumoniae (setting [2]) it was 64 µg/mL (≈ 173 µM); in the experiment with Pseudomonas aeruginosa (setting [3]), 64 µg/mL (≈ 173 µM); with Aspergillus niger, 64 µg/mL (≈ 173 µM); in the experiment on Bacillus subtilis (setting [5]) it was 16 µg/mL (≈ 43.2 µM); with Candida parapsilosis (setting [6]), 32 µg/mL (≈ 86.4 µM). Besides, the MIC90 in the experiment with Candida albicans was 32 µg/mL (≈ 86.4 µM); with Cryptococcus neoformans (setting [8]) it was 64 µg/mL (≈ 173 µM).

In the case of `CC1CC2C(=NO)C(C1)C(c1ccccc1F)NC2c1ccccc1F` (stereo in doubt; 49a), the MIC90 with Staphylococcus aureus was determined as 8 µg/mL (≈ 22.4 µM); against Klebsiella pneumoniae, 16 µg/mL (≈ 44.9 µM); with Pseudomonas aeruginosa, 32 µg/mL (≈ 89.8 µM); in the experiment with Aspergillus niger, 64 µg/mL (≈ 180 µM); with Bacillus subtilis (setting [5]), 16 µg/mL (≈ 44.9 µM); with Candida parapsilosis, 128 µg/mL (≈ 359 µM). Further, the MIC90 against Candida albicans and with Cryptococcus neoformans was 64 µg/mL (≈ 180 µM) throughout.
